# From ChEMBL document CHEMBL1152649, “Synthesis, cytotoxicity and human telomerase inhibition activities of a series of 1,2-heteroannelated anthraquinones and anthra[1,2-d]imidazole-6,11-dione homologues” (2009)
# Active and inactive are the calls of the source. The calls are words filed in the database; no cut-off is given here.
# Tests used:
# HL-60(TB) = assay: Antiproliferative activity against human HL-60(TB) cells assessed as cell growth at 10 uM; assay type: functional; details: read-out: Activity
# How it was run: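 NCI Developmental Therapeutics Program 60-cell-line one-dose screen at 10^-5 M. Readout is growth percentage of treated cells relative to untreated control cells.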
# MDA-MB-231 = assay: Antiproliferative activity against human MDA-MB-231 cells assessed as cell growth at 10 uM; assay type: functional; details: read-out: Activity
# How it was run: (§1)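 NCI 60 cell line panel, single-dose screen (10^-5 M) run by the developmental therapeutics program protocol. Results are given as growth percent of treated cells relative to untreated control cells for each line.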
# MOLT-4 = assay: Antiproliferative activity against human MOLT4 cells assessed as cell growth at 10 uM; assay type: functional; details: read-out: Activity; how it was run: as §1
# COLO 205 = assay: Antiproliferative activity against human COLO205 cells assessed as cell growth at 10 uM; assay type: functional; details: read-out: Activity; how it was run: as §1
# SN12C = assay: Antiproliferative activity against human SN12C cells assessed as cell growth at 10 uM; assay type: functional; details: read-out: Activity; how it was run: as §1
# A549 = assay: Antiproliferative activity against human A549 cells assessed as cell growth at 10 uM; assay type: functional; details: read-out: Activity; how it was run: as §1
# DU-145 = assay: Antiproliferative activity against human DU145 cells assessed as cell growth at 10 uM; assay type: functional; details: read-out: Activity; how it was run: as §1
# [1] = Antiproliferative activity against human Hs 578T cells assessed as cell growth at 10 uM; assay type: functional; details: read-out: Activity; how it was run: as §1
# SK-MEL-28 = assay: Antiproliferative activity against human SK-MEL-28 cells assessed as cell growth at 10 uM; assay type: functional; details: read-out: Activity; how it was run: as §1
# U-251 = assay: Antiproliferative activity against human U251 cells assessed as cell growth at 10 uM; assay type: functional; details: read-out: Activity
# How it was run: (§2)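 NCI 60 cell line panel, single dose (10^-5 M), run per the Developmental Therapeutics Program protocol (one dose mean graph). Each result is the growth percentage of treated cells relative to untreated control cells.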
# M14 = assay: Antiproliferative activity against human M14 cells assessed as cell growth at 10 uM; assay type: functional; details: read-out: Activity; how it was run: as §1
# UACC-62 = assay: Antiproliferative activity against human UACC62 cells assessed as cell growth at 10 uM; assay type: functional; details: read-out: Activity; how it was run: as §2
# UO-31 = assay: Antiproliferative activity against human UO31 cells assessed as cell growth at 10 uM; assay type: functional; details: read-out: Activity; how it was run: as §2
# HCC 2998 = assay: Antiproliferative activity against human HCC2998 cells assessed as cell growth at 10 uM; assay type: functional; details: read-out: Activity; how it was run: as §1
# SF-539 = assay: Antiproliferative activity against human SF539 cells assessed as cell growth at 10 uM; assay type: functional; details: read-out: Activity; how it was run: as §1
# [2] = Cytotoxicity against human H1299 cells at 10 uM after 48 hrs by MTT assay; assay type: functional; details: NCI-H1299, 48 h
# How it was run: (§3)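 H1299 non-small cell lung cancer cells were grown in RPMI 1640 with 10% FBS, penicillin and streptomycin at 37 °C under 5% CO2. About 2 × 10³ cells per well were seeded and left 24 h. Compounds were dissolved fresh in DMSO, diluted into complete medium and applied for 48 h. MTT was then added for 4 h at 37 °C, followed by lysis buffer (20% SDS, 50% DMF) for 16 h, and absorbance was read at 550 nm.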
# OVCAR-8 = assay: Antiproliferative activity against human OVCAR8 cells assessed as cell growth at 10 uM; assay type: functional; details: read-out: Activity; how it was run: as §1
# HCT-116 = assay: Antiproliferative activity against human HCT116 cells assessed as cell growth at 10 uM; assay type: functional; details: read-out: Activity; how it was run: as §1
# A498 = assay: Antiproliferative activity against human A498 cells assessed as cell growth at 10 uM; assay type: functional; details: read-out: Activity; how it was run: as §1
# TK-10 = assay: Antiproliferative activity against human TK10 cells assessed as cell growth at 10 uM; assay type: functional; details: read-out: Activity; how it was run: as §2
# Malme-3M = assay: Antiproliferative activity against human MALME-3M cells assessed as cell growth at 10 uM; assay type: functional; details: read-out: Activity; how it was run: as §1
# CCRF-CEM = assay: Antiproliferative activity against human CCRF-CEM cells assessed as cell growth at 10 uM; assay type: functional; details: read-out: Activity; how it was run: as §1
# NCI-H522 = assay: Antiproliferative activity against human NCI-H522 cells assessed as cell growth at 10 uM; assay type: functional; details: read-out: Activity; how it was run: as §1
# [3] = Cytotoxicity against human H1299 cells at 100 uM after 48 hrs by MTT assay; assay type: functional; details: NCI-H1299, 48 h; how it was run: as §3
# EKVX = assay: Antiproliferative activity against human EKVX cells assessed as cell growth at 10 uM; assay type: functional; details: read-out: Activity; how it was run: as §1
# [4] = biological target: Telomerase reverse transcriptase (Homo sapiens) (UniProt O14746); assay: Inhibition of TERT in human H1299 cells assessed as residual transcriptional activity at 1 uM after 24 hrs by SEAP reporter gene assay; values are per cent of control
# OVCAR-4 = assay: Antiproliferative activity against human OVCAR4 cells assessed as cell growth at 10 uM; assay type: functional; details: read-out: Activity; how it was run: as §1
# SNB-19 = assay: Antiproliferative activity against human SNB19 cells assessed as cell growth at 10 uM; assay type: functional; details: read-out: Activity; how it was run: as §1
# SF-268 = assay: Antiproliferative activity against human SF268 cells assessed as cell growth at 10 uM; assay type: functional; details: read-out: Activity; how it was run: as §1
# PC-3 = assay: Antiproliferative activity against human PC3 cells assessed as cell growth at 10 uM; assay type: functional; details: read-out: Activity; how it was run: as §1
# [5] = Cytotoxicity against human H1299 cells at 1 uM after 48 hrs by MTT assay; assay type: functional; details: NCI-H1299, 48 h; how it was run: as §3
# SNB-75 = assay: Antiproliferative activity against human SNB75 cells assessed as cell growth at 10 uM; assay type: functional; details: read-out: Activity; how it was run: as §2
# SF-295 = assay: Antiproliferative activity against human SF295 cells assessed as cell growth at 10 uM; assay type: functional; details: read-out: Activity; how it was run: as §1
# T47D = assay: Antiproliferative activity against human T47D cells assessed as cell growth at 10 uM; assay type: functional; details: read-out: Activity; how it was run: as §2
# [6] = biological target: Telomerase reverse transcriptase (Homo sapiens) (UniProt O14746); assay: Inhibition of telomerase in human H1299 cells up to 100 uM by TRAP assay; assay type: cell-based
# How it was run: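 PCR-based telomeric repeat amplification protocol (TRAP). The telomerase source was total lysate of H1299 lung cancer cells, with protein measured against BSA standards. Controls were extract without inhibitor and RNase A-treated extract.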
# LOX IMVI = assay: Antiproliferative activity against human LOXIMVI cells assessed as cell growth at 10 uM; assay type: functional; details: read-out: Activity; how it was run: as §1
# NCI/ADR-RES = assay: Antiproliferative activity against human NCI/ADR-RES cells assessed as cell growth at 10 uM; assay type: functional; details: read-out: Activity; how it was run: as §1
# OVCAR-3 = assay: Antiproliferative activity against human OVCAR-3 cells assessed as cell growth at 10 uM; assay type: functional; details: read-out: Activity; how it was run: as §1
# OVCAR-5 = assay: Antiproliferative activity against human OVCAR5 cells assessed as cell growth at 10 uM; assay type: functional; details: read-out: Activity; how it was run: as §1
# SK-MEL-2 = assay: Antiproliferative activity against human SK-MEL-2 cells assessed as cell growth at 10 uM; assay type: functional; details: read-out: Activity; how it was run: as §1
# HCT-15 = assay: Antiproliferative activity against human HCT15 cells assessed as cell growth at 10 uM; assay type: functional; details: read-out: Activity; how it was run: as §1
# HT-29 = assay: Antiproliferative activity against human HT-29 cells assessed as cell growth at 10 uM; assay type: functional; details: read-out: Activity; how it was run: as §1
# NCI-H226 = assay: Antiproliferative activity against human NCI-H226 cells assessed as cell growth at 10 uM; assay type: functional; details: read-out: Activity; how it was run: as §1
# [7] = biological target: Telomerase reverse transcriptase (Homo sapiens) (UniProt O14746); assay: Inhibition of TERT in human H1299 cells assessed as residual transcriptional activity at 10 uM after 24 hrs by SEAP reporter gene assay; values are per cent of control
# Sequence of Telomerase reverse transcriptase (Homo sapiens) (O14746 whole entry): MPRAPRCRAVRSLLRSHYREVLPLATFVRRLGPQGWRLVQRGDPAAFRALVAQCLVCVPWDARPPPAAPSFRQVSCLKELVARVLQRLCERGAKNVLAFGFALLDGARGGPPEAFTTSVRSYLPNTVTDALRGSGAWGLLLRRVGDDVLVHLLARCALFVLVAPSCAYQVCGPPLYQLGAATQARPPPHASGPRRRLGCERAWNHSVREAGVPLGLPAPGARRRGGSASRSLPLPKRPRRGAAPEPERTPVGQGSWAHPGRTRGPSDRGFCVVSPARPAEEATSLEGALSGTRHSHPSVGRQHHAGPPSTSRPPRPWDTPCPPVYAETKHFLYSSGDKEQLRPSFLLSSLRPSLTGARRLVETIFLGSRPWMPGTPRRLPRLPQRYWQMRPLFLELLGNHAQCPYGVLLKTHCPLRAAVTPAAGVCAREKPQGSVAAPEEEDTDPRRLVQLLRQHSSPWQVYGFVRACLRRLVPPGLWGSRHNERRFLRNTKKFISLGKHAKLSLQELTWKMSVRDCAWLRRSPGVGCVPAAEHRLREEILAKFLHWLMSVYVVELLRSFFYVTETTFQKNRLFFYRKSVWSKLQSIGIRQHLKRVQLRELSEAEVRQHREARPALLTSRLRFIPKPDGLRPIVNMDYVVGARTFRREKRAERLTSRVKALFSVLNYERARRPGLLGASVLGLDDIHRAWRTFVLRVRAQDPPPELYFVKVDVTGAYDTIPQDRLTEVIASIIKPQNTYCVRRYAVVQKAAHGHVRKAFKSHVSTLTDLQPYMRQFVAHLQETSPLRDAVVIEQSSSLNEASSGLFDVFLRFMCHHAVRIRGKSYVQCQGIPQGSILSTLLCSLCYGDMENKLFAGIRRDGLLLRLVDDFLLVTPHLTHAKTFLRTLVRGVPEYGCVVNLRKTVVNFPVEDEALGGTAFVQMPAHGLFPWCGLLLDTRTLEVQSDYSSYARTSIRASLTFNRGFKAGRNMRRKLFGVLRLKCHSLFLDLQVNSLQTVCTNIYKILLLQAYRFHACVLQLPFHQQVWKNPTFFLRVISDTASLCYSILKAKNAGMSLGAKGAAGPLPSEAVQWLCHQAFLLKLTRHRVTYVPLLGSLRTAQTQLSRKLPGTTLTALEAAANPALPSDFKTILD
compound,measurement,setting,value
Cc1ccc(-c2nc3ccc4c(c3[nH]2)C(=O)c2ccccc2C4=O)cc1,growth at 10 µM,HL-60(TB),125%
same,growth at 10 µM,MDA-MB-231,97.6%
same,growth at 10 µM,MOLT-4,106%
same,growth at 10 µM,COLO 205,108%
same,growth at 10 µM,SN12C,103%
same,growth at 10 µM,A549,55.7%
same,growth at 10 µM,DU-145,98.8%
same,growth at 10 µM,[1],138%
same,growth at 10 µM,SK-MEL-28,154%
same,growth at 10 µM,U-251,104%
same,growth at 10 µM,M14,106%
same,growth at 10 µM,UACC-62,90%
same,growth at 10 µM,UO-31,75.2%
same,growth at 10 µM,HCC 2998,104%
same,growth at 10 µM,SF-539,91.7%
same,viability at 10 µM,[2],72%
same,growth at 10 µM,OVCAR-8,96.4%
same,growth at 10 µM,HCT-116,99.8%
same,growth at 10 µM,A498,176%
same,growth at 10 µM,TK-10,154%
same,growth at 10 µM,Malme-3M,97.6%
same,growth at 10 µM,CCRF-CEM,101%
same,growth at 10 µM,NCI-H522,84.7%
same,viability at 100 µM,[3],16%
same,growth at 10 µM,EKVX,91.2%
same,residual activity,[4],86%
same,growth at 10 µM,OVCAR-4,96.8%
same,growth at 10 µM,SNB-19,97.8%
same,growth at 10 µM,SF-268,106%
same,growth at 10 µM,PC-3,87.6%
same,viability at 1 µM,[5],75%
same,growth at 10 µM,SNB-75,107%
same,growth at 10 µM,SF-295,94.2%
same,growth at 10 µM,T47D,76%
same,inhibition,[6],inactive
same,growth at 10 µM,LOX IMVI,104%
same,growth at 10 µM,NCI/ADR-RES,104%
same,growth at 10 µM,OVCAR-3,96.1%
same,growth at 10 µM,OVCAR-5,106%
same,growth at 10 µM,SK-MEL-2,79.6%
same,growth at 10 µM,HCT-15,100%
same,growth at 10 µM,HT-29,106%
same,growth at 10 µM,NCI-H226,101%
same,residual activity,[7],82%
O=C1c2ccccc2C(=O)c2c1ccc1nc(-c3ccc(Br)cc3)[nH]c21,growth at 10 µM,HL-60(TB),100%
same,growth at 10 µM,MDA-MB-231,92.3%
same,growth at 10 µM,MOLT-4,101%
same,growth at 10 µM,COLO 205,110%
same,growth at 10 µM,SN12C,112%
same,growth at 10 µM,A549,95%
same,growth at 10 µM,DU-145,113%
same,growth at 10 µM,[1],181%
same,growth at 10 µM,SK-MEL-28,131%
same,growth at 10 µM,U-251,105%
same,growth at 10 µM,M14,102%
same,growth at 10 µM,UACC-62,105%
same,growth at 10 µM,UO-31,66.2%
same,growth at 10 µM,HCC 2998,98.1%
same,growth at 10 µM,SF-539,103%
same,viability at 10 µM,[2],85%
same,growth at 10 µM,OVCAR-8,96.3%
same,growth at 10 µM,HCT-116,99.6%
same,growth at 10 µM,A498,117%
same,growth at 10 µM,TK-10,280%
same,growth at 10 µM,Malme-3M,224%
same,growth at 10 µM,CCRF-CEM,98.7%
same,growth at 10 µM,NCI-H522,76.5%
same,viability at 100 µM,[3],20%
same,growth at 10 µM,EKVX,82.7%
same,residual activity,[4],89%
same,growth at 10 µM,OVCAR-4,94.1%
same,growth at 10 µM,SNB-19,101%
same,growth at 10 µM,SF-268,106%
same,growth at 10 µM,PC-3,88.7%
same,viability at 1 µM,[5],96%
same,growth at 10 µM,SNB-75,87.3%
same,growth at 10 µM,SF-295,119%
same,growth at 10 µM,T47D,97.3%
same,inhibition,[6],inactive
same,growth at 10 µM,LOX IMVI,102%
same,growth at 10 µM,NCI/ADR-RES,93.7%
same,growth at 10 µM,OVCAR-3,100%
same,growth at 10 µM,OVCAR-5,93.2%
same,growth at 10 µM,SK-MEL-2,72.2%
same,growth at 10 µM,HCT-15,96.6%
same,growth at 10 µM,HT-29,98.8%
same,growth at 10 µM,NCI-H226,103%
same,residual activity,[7],71%
